Screens (PubChem BioAssay)
APP 5'UTR act = APP 5'UTR luciferase reporter activation; SH-SY5Y APP 5'UTR luciferase reporter, luminescence; zero percent = DMSO vehicle wells; 190,000 compounds, 1% hits; activation, % at 2 µM;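 active = activation above a set limit, based on mean plus 3 SD of controls, cut at about 140% in these data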
FLuc inh counter = counter-screen for luciferase assay inhibitors: firefly luciferase inhibition | inhibition, % at 10 µM | 200,000 compounds, 1.5% hits | ATPLite firefly luciferase biochemical luminescence, 10 min;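 active = inhibition above about 50% when tested at 10 µM, limit read from the data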
Target sequence (P08659 whole entry, looked up): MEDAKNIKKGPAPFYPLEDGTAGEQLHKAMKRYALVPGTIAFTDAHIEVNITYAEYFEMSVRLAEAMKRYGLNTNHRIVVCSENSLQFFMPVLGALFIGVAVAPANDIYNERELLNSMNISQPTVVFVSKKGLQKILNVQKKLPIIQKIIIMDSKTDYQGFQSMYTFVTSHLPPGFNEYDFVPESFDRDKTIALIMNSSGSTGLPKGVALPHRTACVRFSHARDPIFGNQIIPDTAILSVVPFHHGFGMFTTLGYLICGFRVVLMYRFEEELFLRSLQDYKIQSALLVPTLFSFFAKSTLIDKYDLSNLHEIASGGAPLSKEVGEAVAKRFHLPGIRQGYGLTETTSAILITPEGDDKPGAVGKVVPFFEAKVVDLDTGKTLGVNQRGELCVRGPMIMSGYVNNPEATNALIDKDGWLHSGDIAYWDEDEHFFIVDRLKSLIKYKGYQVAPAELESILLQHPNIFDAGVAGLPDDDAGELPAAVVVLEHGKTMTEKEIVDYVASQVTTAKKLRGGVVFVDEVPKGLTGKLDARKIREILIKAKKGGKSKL
FLuc act counter = firefly luciferase counter-screen for stimulation assays; P08659; ATPlite luciferase biochemical, luminescence, 10 min; 0 = ATP-free wells, 1 = DMSO control; activation factor at 10 µM; 200,000 tested, under 10 active;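 active = luciferase activation factor, scaled between plate controls, of at least 2 with compound at 10 µM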
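assay system = Luciferase/luciferin detection reagent, cell-free biochemical luciferase assay | also added = ATP substrate | times = 10 min post-reagent at room temperature | measured by = luminescence from luciferase reaction | measure = luciferase activation, seen as luminescence increase over controls | benchmarks = low control with PBS replacing ATP, high control enzyme plus ATP without compound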
PPC-1+TRAIL kill = compounds killing PPC-1 cancer cells with TRAIL present (potentiator screen, no TRAIL-free arm); 220,000 compounds, 0.41% hits; cell killing (% activity), % at 4 µM or 5 µM; PPC-1 cells + TRAIL, ATPLite viability luminescence; AID 1443;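 active = cell killing above 50% in the first pass at 4 µM, then a duplicate retest at 5 µM averaging 50% or more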;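 note: plate controls were cells with TRAIL plus DMSO for no effect and medium-only wells lacking cells for full effect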
C8 TRAIL sens = caspase-8 TRAIL sensitization; NB7+C8 cells + TRAIL, ATPlite viability luminescence; inhibition (viability loss, TRAIL sensitization), % at 10 µM; 360,000 compounds, 1% hits; AID 624354;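 active = compounds causing at least 50% loss of cell viability in the single-dose screen, relative to plate controls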
NF-kB expr up = NF-kB expression increase, human neuronal cells. NF-kB reporter expression; active compounds read high. fold change at 12.5 µM. 190,000 compounds, 1.6% hits; in the data active = fold change above about 3.3
* marks the source's active call; other numbers are inactive results; · = no result shown. Rows were chosen to be rich in hits. Some 2.2% of all compounds tested hit in one or more screens of this group.

SMILES | APP 5'UTR act | FLuc inh counter | FLuc act counter | PPC-1+TRAIL kill | C8 TRAIL sens | NF-kB expr up
Cn1cccc1C(=O)C(=O)Nc1ccccc1 | 144.8* | 52.5* | 0.5 | 22.0 | 32.2 | 5.91*
CCN(CC)c1ccc2c(c1)OC(N)=C(C#N)C2c1cccnc1 (stereo not given) | -94.4 | -5.3 | 1.1 | -16.8 | 4.4 | 3.49*
CCOc1cc(/C=N/Nc2nncc(-c3ccccc3)n2)ccc1O | -3.7 | 8.2 | 0.9 | -4.0 | -1.6 | 0.61
Cc1ccc2cc3c(N)c(C(=O)N4CCOCC4)sc3nc2c1 | 178.0* | 37.0 | 0.6 | 5.3 | 0.8 | 1.65
CN1CCCC(C)(C(=O)Nc2cccc(Oc3ccccc3)c2)C1 (stereo not given) | · | · | · | · | 16.6 | ·
CS(=O)(=O)Nc1cccc(NC(=O)C2Cc3c(-c4ccco4)ccnc3O2)c1 (stereo not given) | · | · | · | · | 53.2* | ·
CC(C)C[C@@H]1O[C@H](C(C)C)Cc2[nH][nH]c(=O)c21 | · | · | · | · | -14.7 | ·
O=[N+]([O-])c1ccc2cn(-c3ccccc3)nc2c1 | 140.9* | 13.3 | 0.9 | 18.7 | 5.2 | 1.33
CCOC(=O)c1ccc(Nc2ncnc3c2cnn3C)cc1 | 1.9 | -3.3 | 1 | 16.1 | 6.1 | 0.95
Cc1ccccc1-c1noc(-c2ccccc2C(=O)O)n1 | · | · | · | -2.4 | 4.8 | ·
COc1ccc(Oc2c(Cl)cnn(-c3ccc(Cl)c(Cl)c3)c2=O)cc1 | 10.8 | -3.8 | 1 | 8.7 | 88.7* | 1.27
Cc1cccc(NC(=O)COc2ccc3c(c2)CCC3)n1 | · | · | · | · | 6.0 | ·
COc1ccc(NC(=O)C2c3ccccc3OCC(=O)N2Cc2ccco2)cc1 (stereo not given) | · | · | · | · | -13.3 | ·
CCCS(=O)(=O)NC(=O)C1(C)CCCN(C(=O)c2ccccc2OC(F)(F)F)C1 (stereo not given) | · | · | · | · | -2.0 | ·
Cc1ccc(C(=O)COC(=O)c2cc(=O)[nH]c3ccccc23)cc1C | -20.6 | 55.2* | 0.4 | 6.2 | 13.0 | 2.64
COc1cccc(C(=O)/C=C/Nc2ccc(NC(C)=O)cc2)c1 | 60.2 | 27.6 | 0.7 | -5.4 | 4.5 | 1.15
CC(=O)NC(=S)Nc1sc2c(c1C(N)=O)CCC(C)C2 (stereo not given) | 65.3 | 37.7 | 0.6 | 17.7 | 14.6 | 3.52*
COc1oc(C(=O)NC2CCCCC2)c(-c2ccc(Cl)cc2)c1S(=O)(=O)c1ccccc1 | · | · | · | · | 88.6* | ·
COc1ccccc1NC(=O)Nc1nnc(-c2ccco2)s1 | 10.8 | -3.9 | 1 | 8.7 | · | 1.47
CC(C)NC(=O)C1(C)CN(S(C)(=O)=O)CC(=O)N1CCCN1CCOCC1 (stereo not given) | · | · | · | · | -12.7 | ·
COc1ccccc1C(=O)Nc1ccc2oc(-c3ccc(F)cc3)nc2c1 | 11.7 | -2.3 | 1 | 52.8* | 13.2 | 1.31
NC(c1csc(Nc2ccc(C(F)(F)F)cn2)n1)C1CCCCC1 (stereo not given) | · | · | · | · | 29.5 | ·
Cc1ccc(NC(=O)CSC2=NN3CCCC(=O)N=C3S2)c(C)c1 | 13.1 | -2.3 | 1 | 13.4 | -9.8 | 3.32*
CC(=O)NC(C)(c1ccccc1)c1nc(-c2cccc(C(F)(F)F)c2)cs1 (stereo not given) | · | · | · | · | -8.2 | ·
Cc1nn(-c2ccccc2)c2nc(N)c(C#N)c(-c3ccc(F)cc3)c12 | 2.0 | 0.2 | 1 | 11.5 | 57.7* | 0.93
SMILES | APP 5'UTR act | FLuc inh counter | FLuc act counter | PPC-1+TRAIL kill | C8 TRAIL sens | NF-kB expr up
Cc1ccc(-c2cc(C(=O)NCc3ccccn3)c3ccccc3n2)cc1C | -4.8 | 52.2* | 0.5 | 28.4 | 40.9 | 0.83
CCc1c(C)nc2cc(-c3ccc(Cl)cc3)[nH]n2c1=O | · | · | · | · | -0.2 | ·
O=C(O)C/C(=C\c1cccc(NC(=O)c2ccccc2Cl)c1)c1nc2ccccc2s1 | · | · | · | 5.3 | -3.6 | ·
CN(C)c1cccc2c(S(=O)(=O)NC(=O)[C@H]3O[C@@H](n4cnc5c(N)ncnc54)[C@H](O)[C@@H]3O)cccc12 | · | · | · | · | 6.4 | ·
Cc1ccc(F)cc1-c1cc2nc(NCCCN(C)C)n(C)c(=O)c2s1 | · | · | · | · | 2.4 | ·
Cc1nn(-c2ccccc2)c(Cl)c1CN(C(=O)CCl)c1ccc(Cl)cc1 | -13.5 | -7.4 | 1.1 | -3.3 | 97.3* | 0.08
CSc1ccc(/C=C/C(=O)c2c(O)cc(C)oc2=O)cc1 | · | · | · | · | 63.8* | ·
COc1cccc(-c2cnc(C(O)c3cc(C)c(OC)c(C)c3)[nH]2)c1 (stereo not given) | · | · | · | · | -8.5 | ·
CCn1c(C)nc2cc(C(=O)OC)ccc21 | 1.7 | -0.3 | 1 | · | 0.4 | 1.31
O=C(c1ccc(Cl)cc1)c1cnc(-c2ccc(Cl)cc2)s1 | 12.3 | -1.3 | 1 | 12.5 | -4.3 | 1.09
